Measured values from ChEMBL document CHEMBL1150393, “Evaluation of radiolabeled (hetero)aromatic analogues of N-(2-diethylaminoethyl)-4-iodobenzamide for imaging and targeted radionuclide therapy of melanoma” (J Med Chem, 2008).

Experiments:
Conditions in all cases: in vivo
[1] = test system: Kidney; assay: Biodistribution in kidney of C57BL/6 mouse bearing mouse B16-F0 cells at 0.74 to 0.92 MBq, iv after 24 hrs; assay type: ADME, organism-based
In short: (§1)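 Male C57BL6 mice with s.c. left-flank B16-F0 melanoma (5 × 10⁵ cells in PBS). Two mice per time point frozen in liquid nitrogen after CO₂ sacrifice. Eight 40 µm whole-body cryosections per mouse read by multiwire proportional counter. cpm/mm² converted to kBq/g and expressed as %ID/g.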

[2] = Ratio of drug level in tumor to liver of C57BL/6 mouse bearing mouse B16-F0 cells at 0.74 to 0.92 MBq, iv after 24 hrs; assay type: ADME, organism-based
In short: (§2)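 Tumour and organ radioactive concentrations came from whole-body cryosection counting (40 µm slices, eight per mouse, two mice per time) after tail-vein injection of the [¹²⁵I]-labelled compound (0.1 µmol) into male C57BL6 mice bearing s.c. B16-F0 melanoma. Each value is the ratio of the tumour concentration to the organ concentration.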

[3] = test system: Thyroid gland; assay: Biodistribution in thyroid of C57BL/6 mouse bearing mouse B16-F0 cells at 0.74 to 0.92 MBq, iv after 72 hrs; assay type: ADME, organism-based
In short: (§3)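 [¹²⁵I]-labelled compound given iv by tail vein (0.1 µmol per mouse) to male C57BL6 mice bearing s.c. B16-F0 flank tumours (5 × 10⁵ cells in PBS). Two mice per time point were killed by CO₂, frozen in liquid nitrogen and cut into 40 µm cryosections, eight slices per mouse. Slice radioactivity was read on a multiwire proportional counter, converted to kBq/g and reported as %ID/g.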

[4] = Biodistribution in intestinal content of C57BL/6 mouse bearing mouse B16-F0 cells at 0.74 to 0.92 MBq, iv after 24 hrs; assay type: ADME, organism-based; in short: as §1
[5] = test system: Pancreas; assay: Biodistribution in pancreas of C57BL/6 mouse bearing mouse B16-F0 cells at 0.74 to 0.92 MBq, iv after 3 hrs; assay type: ADME, organism-based; in short: as §1
[6] = Biodistribution in tumor of C57BL/6 mouse bearing mouse B16-F0 cells at 0.74 to 0.92 MBq, iv after 72 hrs; assay type: ADME, organism-based, Neoplasm; in short: as §3
[7] = test system: Brain; assay: Biodistribution in brain of C57BL/6 mouse bearing mouse B16-F0 cells at 0.74 to 0.92 MBq, iv after 6 hrs; assay type: ADME, organism-based; in short: as §1
[8] = test system: Muscle tissue; assay: Biodistribution in muscle of C57BL/6 mouse bearing mouse B16-F0 cells at 0.74 to 0.92 MBq, iv after 1 hr; assay type: ADME, organism-based; in short: as §1
[9] = test system: Pancreas; assay: Biodistribution in pancreas of C57BL/6 mouse bearing mouse B16-F0 cells at 0.74 to 0.92 MBq, iv after 6 hrs; assay type: ADME, organism-based; in short: as §1
[10] = test system: Lung; assay: Biodistribution in lung of C57BL/6 mouse bearing mouse B16-F0 cells at 0.74 to 0.92 MBq, iv after 24 hrs; assay type: ADME, organism-based; in short: as §1
[11] = test system: Kidney; assay: Biodistribution in kidney of C57BL/6 mouse bearing mouse B16-F0 cells at 0.74 to 0.92 MBq, iv after 6 hrs; assay type: ADME, organism-based; in short: as §1
[12] = Biodistribution in intestinal content of C57BL/6 mouse bearing mouse B16-F0 cells at 0.74 to 0.92 MBq, iv after 3 hrs; assay type: ADME, organism-based; in short: as §1
[13] = Biodistribution in intestinal content of C57BL/6 mouse bearing mouse B16-F0 cells at 0.74 to 0.92 MBq, iv after 6 hrs; assay type: ADME, organism-based; in short: as §1
[14] = Biodistribution in uvea of C57BL/6 mouse bearing mouse B16-F0 cells at 0.74 to 0.92 MBq, iv after 72 hrs; assay type: ADME, organism-based, Uveal tract; in short: as §3
[15] = test system: Liver; assay: Biodistribution in liver of C57BL/6 mouse bearing mouse B16-F0 cells at 0.74 to 0.92 MBq, iv after 3 hrs; assay type: ADME, organism-based; in short: as §1
[16] = Biodistribution in tumor of C57BL/6 mouse bearing mouse B16-F0 cells at 0.74 to 0.92 MBq, iv after 3 hrs; assay type: ADME, organism-based, Neoplasm; in short: as §3
[17] = Ratio of drug level in tumor to liver of C57BL/6 mouse bearing mouse B16-F0 cells at 0.74 to 0.92 MBq, iv after 6 hrs; assay type: ADME, organism-based; in short: as §2
[18] = test system: Liver; assay: Biodistribution in liver of C57BL/6 mouse bearing mouse B16-F0 cells at 0.74 to 0.92 MBq, iv after 24 hrs; assay type: ADME, organism-based; in short: as §1
[19] = Ratio of drug level in tumor to lung of C57BL/6 mouse bearing mouse B16-F0 cells at 0.74 to 0.92 MBq, iv after 1 hr; assay type: ADME, organism-based; in short: as §2
[20] = test system: Spleen; assay: Biodistribution in spleen of C57BL/6 mouse bearing mouse B16-F0 cells at 0.74 to 0.92 MBq, iv after 24 hrs; assay type: ADME, organism-based; in short: as §3
[21] = test system: Brain; assay: Biodistribution in brain of C57BL/6 mouse bearing mouse B16-F0 cells at 0.74 to 0.92 MBq, iv after 1 hr; assay type: ADME, organism-based; in short: as §1
[22] = Ratio of drug level in tumor to lung of C57BL/6 mouse bearing mouse B16-F0 cells at 0.74 to 0.92 MBq, iv after 24 hrs; assay type: ADME, organism-based; in short: as §2
[23] = Ratio of drug level in tumor to brain of C57BL/6 mouse bearing mouse B16-F0 cells at 0.74 to 0.92 MBq, iv after 6 hrs; assay type: ADME, organism-based; in short: as §2
[24] = Biodistribution in intestinal content of C57BL/6 mouse bearing mouse B16-F0 cells at 0.74 to 0.92 MBq, iv after 1 hr; assay type: ADME, organism-based; in short: as §1
[25] = test system: Muscle tissue; assay: Biodistribution in muscle of C57BL/6 mouse bearing mouse B16-F0 cells at 0.74 to 0.92 MBq, iv after 3 hrs; assay type: ADME, organism-based; in short: as §1
[26] = test system: Blood; assay: Biodistribution in blood of C57BL/6 mouse bearing mouse B16-F0 cells at 0.74 to 0.92 MBq, iv after 24 hrs; assay type: ADME, organism-based; in short: as §1
[27] = Biodistribution in Stomach content of C57BL/6 mouse bearing mouse B16-F0 cells at 0.74 to 0.92 MBq, iv after 1 hr; assay type: ADME, organism-based; in short: as §1
[28] = test system: Thyroid gland; assay: Biodistribution in thyroid of C57BL/6 mouse bearing mouse B16-F0 cells at 0.74 to 0.92 MBq, iv after 24 hrs; assay type: ADME, organism-based; in short: as §3
[29] = test system: Spleen; assay: Biodistribution in spleen of C57BL/6 mouse bearing mouse B16-F0 cells at 0.74 to 0.92 MBq, iv after 3 hrs; assay type: ADME, organism-based; in short: as §3
[30] = test system: Spleen; assay: Biodistribution in spleen of C57BL/6 mouse bearing mouse B16-F0 cells at 0.74 to 0.92 MBq, iv after 72 hrs; assay type: ADME, organism-based; in short: as §3
[31] = Ratio of drug level in tumor to brain of C57BL/6 mouse bearing mouse B16-F0 cells at 0.74 to 0.92 MBq, iv after 3 hrs; assay type: ADME, organism-based; in short: as §2
[32] = Biodistribution in Stomach content of C57BL/6 mouse bearing mouse B16-F0 cells at 0.74 to 0.92 MBq, iv after 72 hrs; assay type: ADME, organism-based; in short: as §1
[33] = test system: Thyroid gland; assay: Biodistribution in thyroid of C57BL/6 mouse bearing mouse B16-F0 cells at 0.74 to 0.92 MBq, iv after 1 hr; assay type: ADME, organism-based; in short: as §3

| Drug uptake [1] | Ratio [2] | Drug uptake [4] | Drug uptake [5] | Drug uptake [6] | Drug uptake [7] | Drug uptake [8] | Drug uptake [11] | Drug uptake [12] | Drug uptake [13] | Drug uptake [14] | Drug uptake [15] | Drug uptake [16] | Ratio [17] | Drug uptake [18] | Ratio [19] | Drug uptake [21] | Drug uptake [24] | Drug uptake [25] | Drug uptake [27] | other results | Compound |
| --- | --- | --- | --- | --- | --- | --- | --- | --- | --- | --- | --- | --- | --- | --- | --- | --- | --- | --- | --- | --- | --- |
| 0.03 % ID/g | 39.14 | 1.62 % ID/g | 0.96 % ID/g | 2.4 % ID/g | 0.08 % ID/g | 0.92 % ID/g | 0.2 % ID/g | 90.12 % ID/g | 61.06 % ID/g | 6.79 % ID/g | 1.84 % ID/g | 4.1 % ID/g | 18.16 | 0.07 % ID/g | 2.28 | 0.07 % ID/g | 52.94 % ID/g | 0.13 % ID/g | 12.74 % ID/g | Drug uptake [3]: 9.83 % ID/g; Drug uptake [9]: 1.08 % ID/g; Drug uptake [10]: 0.04 % ID/g; Drug uptake [20]: 0.15 % ID/g; Ratio [22]: 68.5; Ratio [23]: 72.6; Drug uptake [26]: 0.22 % ID/g; Drug uptake [28]: 5.09 % ID/g; Drug uptake [29]: 0.28 % ID/g | CCN(CC)CCNC(=O)c1c[nH]c2ccc([125I])cc2c1=O.Cl.Cl |
| 0.34 % ID/g | 5.39 | 1.45 % ID/g | 6.17 % ID/g | 5.9 % ID/g | 0.37 % ID/g | 1.79 % ID/g | 7.6 % ID/g | 20.65 % ID/g | 23.36 % ID/g | 18.3 % ID/g | 8.89 % ID/g | 25.4 % ID/g | 2.42 | 2.25 % ID/g | 2.09 | 1.96 % ID/g | 15.78 % ID/g | 1.14 % ID/g | 48.03 % ID/g | Drug uptake [30]: 1.85 % ID/g; Ratio [31]: 30.54; Drug uptake [10]: 0.53 % ID/g; Drug uptake [20]: 2.66 % ID/g; Ratio [22]: 22.89; Ratio [23]: 46.51; Drug uptake [29]: 10.63 % ID/g | CCN(CC)CCNC(=O)c1ccc2cc([125I])ccc2n1.Cl.Cl |
| 0.83 % ID/g | 5.07 | 3.31 % ID/g | 2.48 % ID/g | 0.8 % ID/g | 0.74 % ID/g | 1.5 % ID/g | 2.5 % ID/g | 112.56 % ID/g | 79.85 % ID/g | 5.86 % ID/g | 5.21 % ID/g | 10.2 % ID/g | 2.71 | 1.61 % ID/g | 0.58 | 4.84 % ID/g | 76.74 % ID/g | 0.49 % ID/g | 35.41 % ID/g | Drug uptake [30]: 10.87 % ID/g; Ratio [31]: 3.91; Drug uptake [9]: 1.46 % ID/g; Drug uptake [10]: 0.37 % ID/g; Drug uptake [32]: 0.04 % ID/g; Drug uptake [20]: 1.22 % ID/g; Ratio [22]: 22.05; Ratio [23]: 5.38; Drug uptake [26]: 0.1 % ID/g; Drug uptake [29]: 2.79 % ID/g | CCN(CC)CCNC(=O)c1cc2cc([125I])ccc2[nH]1.Cl |
|  | 16.4 | 1.7 % ID/g |  | 3.1 % ID/g |  | 0.74 % ID/g | 2.11 % ID/g | 68.64 % ID/g | 29.16 % ID/g | 9.73 % ID/g | 2.02 % ID/g | 7.1 % ID/g | 5.14 | 0.43 % ID/g | 1.96 | 0.3 % ID/g | 42.97 % ID/g | 0.43 % ID/g | 23.01 % ID/g | Drug uptake [30]: 1.62 % ID/g; Drug uptake [3]: 132.79 % ID/g; Ratio [31]: 79.11; Drug uptake [33]: 16.88 % ID/g; Drug uptake [28]: 88.65 % ID/g | CCN(CC)CCNC(=O)c1cc2c([125I])cccc2cn1.Cl.Cl |
